Laboratory results from ChEMBL document CHEMBL3585281, “Antibacterial Labdane Diterpenoids from Vitex vestita” (2015).
Converted amounts (≈) assume the structure as drawn.

Key:
Type in all cases: functional
Listeria monocytogenes [1] = test: Antibacterial activity against Listeria monocytogenes N783 after 18 hrs by agar dilution method; settings: N783, 18 h
Outline: (§1)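 Agar-dilution MIC against Gram-positive strains. Compounds in DMSO, geometric dilutions giving final 100−0.75 mg/L in Mueller Hinton agar. Strains grown 18 h at 37 °C in trypticase soy broth, diluted in sterile water, spotted by Steers inoculator (about 1000 UFC/spot). Plates incubated 18 h at 37 °C; DMSO blank; ofloxacin positive control. MIC = lowest concentration with no visible growth.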

Staphylococcus aureus [2] = test: Antibacterial activity against Staphylococcus aureus ATCC 9144 oxford after 18 hrs by agar dilution method; outline: as §1
Listeria monocytogenes [3] = test: Antibacterial activity against Listeria monocytogenes N836 after 18 hrs by agar dilution method; settings: N836, 18 h; outline: as §1
HCT-116 [4] = test: Cytotoxicity against human HCT116 cells assessed as growth inhibition at 10^-5 M after 72 hrs by MTS assay relative to control; settings: HCT-116, 72 h, read-out: GI
Outline: (§2)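 Cells from ATCC; HCT-116 grown in RPMI 1640 and MRC5 in DMEM, each with 10% FCS and 1% glutamine, 37 °C, 5% CO2. Seeded at 2.5 × 10^3 cells/well, cultured 24 h, then exposed to compounds at 1 and 10 μM final for 72 h. MTS read-out, absorbance 490 nm; percent index from treated/control OD490 × 100, three experiments.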

Staphylococcus aureus [5] = test: Antibacterial activity against Staphylococcus aureus CIP 5710 after 18 hrs by agar dilution method; settings: CIP 5710, 18 h; outline: as §1
[6] = tested on: Staphylococcus intermedius; test: Antibacterial activity against Staphylococcus intermedius N987 after 18 hrs by agar dilution method; settings: N987, 18 h; outline: as §1
Bacillus cereus [7] = test: Antibacterial activity against Bacillus cereus N190 after 18 hrs by agar dilution method; settings: N190, 18 h; outline: as §1
[8] = tested on: Staphylococcus haemolyticus; test: Antibacterial activity against Staphylococcus haemolyticus CIP 8156 after 18 hrs by agar dilution method; settings: CIP 8156, 18 h; outline: as §1
Enterococcus faecium [9] = test: Antibacterial activity against Enterococcus faecium N733 after 18 hrs by agar dilution method; settings: N733, 18 h; outline: as §1
Enterococcus faecium [10] = test: Antibacterial activity against Enterococcus faecium CIP 103014 after 18 hrs by agar dilution method; settings: CIP 103014, 18 h; outline: as §1
Enterococcus faecalis [11] = test: Antibacterial activity against Enterococcus faecalis CIP 103214 after 18 hrs by agar dilution method; settings: CIP 103214, 18 h; outline: as §1
Listeria monocytogenes [12] = test: Antibacterial activity against Listeria monocytogenes CIP 103575 after 18 hrs by agar dilution method; settings: CIP 103575, 18 h; outline: as §1
Staphylococcus aureus [13] = test: Antibacterial activity against Staphylococcus aureus CIP 53156 after 18 hrs by agar dilution method; settings: CIP 53156, 18 h; outline: as §1
MRC5 [14] = test: Cytotoxicity against human MRC5 cells assessed as growth inhibition at 10^-5 M after 72 hrs by MTS assay relative to control; settings: MRC5, 72 h, read-out: GI; outline: as §2
Bacillus cereus [15] = test: Antibacterial activity against Bacillus cereus CIP 6624 after 18 hrs by agar dilution method; settings: CIP 6624, 18 h; outline: as §1
Bacillus cereus [16] = test: Antibacterial activity against Bacillus cereus N258 after 18 hrs by agar dilution method; settings: N258, 18 h; outline: as §1
Enterococcus gallinarum [17] = test: Antibacterial activity against Enterococcus gallinarum N489 after 18 hrs by agar dilution method; settings: N489, 18 h; outline: as §1
Enterococcus faecalis [18] = test: Antibacterial activity against Enterococcus faecalis N520 after 18 hrs by agar dilution method; settings: N520, 18 h; outline: as §1
Mammaliicoccus sciuri = test: Antibacterial activity against Staphylococcus sciuri N993 after 18 hrs by agar dilution method; settings: N993, 18 h; outline: as §1
Enterococcus avium = test: Antibacterial activity against Enterococcus avium CIP 104053 after 18 hrs by agar dilution method; settings: CIP 104053, 18 h; outline: as §1
[19] = tested on: Staphylococcus lugdunensis; test: Antibacterial activity against Staphylococcus lugdunensis ATCC 43809 after 18 hrs by agar dilution method; settings: ATCC 43809, 18 h; outline: as §1
[20] = tested on: Staphylococcus epidermidis; test: Antibacterial activity against Staphylococcus epidermidis CIP 53124 after 18 hrs by agar dilution method; settings: CIP 53124, 18 h; outline: as §1
Listeria monocytogenes [21] = test: Antibacterial activity against Listeria monocytogenes N851 after 18 hrs by agar dilution method; settings: N851, 18 h; outline: as §1
Bacillus cereus [22] = test: Antibacterial activity against Bacillus cereus N349 after 18 hrs by agar dilution method; settings: N349, 18 h; outline: as §1
[23] = tested on: Staphylococcus saprophyticus; test: Antibacterial activity against Staphylococcus saprophyticus CIP 76125 after 18 hrs by agar dilution method; settings: CIP 76125, 18 h; outline: as §1
Enterococcus faecium [24] = test: Antibacterial activity against Enterococcus faecium CIP 107387 after 18 hrs by agar dilution method; settings: CIP 107387, 18 h; outline: as §1
Enterococcus faecium [25] = test: Antibacterial activity against Enterococcus faecium N507 after 18 hrs by agar dilution method; settings: N507, 18 h; outline: as §1
Enterococcus faecalis [26] = test: Antibacterial activity against Enterococcus faecalis N518 after 18 hrs by agar dilution method; settings: N518, 18 h; outline: as §1
Staphylococcus aureus [27] = test: Antibacterial activity against Staphylococcus aureus CIP 53154 after 18 hrs by agar dilution method; settings: CIP 53154, 18 h; outline: as §1
Staphylococcus aureus [28] = test: Antibacterial activity against Staphylococcus aureus CRBIP 2121 after 18 hrs by agar dilution method; settings: CRBIP 2121, 18 h; outline: as §1
Staphylococcus aureus [29] = test: Antibacterial activity against Staphylococcus aureus CIP 7625 after 18 hrs by agar dilution method; settings: CIP 7625, 18 h; outline: as §1
Enterococcus faecium [30] = test: Antibacterial activity against Enterococcus faecium N823 after 18 hrs by agar dilution method; settings: N823, 18 h; outline: as §1
Enterococcus gallinarum [31] = test: Antibacterial activity against Enterococcus gallinarum CIP 105985 after 18 hrs by agar dilution method; settings: CIP 105985, 18 h; outline: as §1
[32] = tested on: Enterococcus casseliflavus; test: Antibacterial activity against Enterococcus casseliflavus N487 after 18 hrs by agar dilution method; settings: N487, 18 h; outline: as §1
Enterococcus gallinarum [33] = test: Antibacterial activity against Enterococcus gallinarum N492 after 18 hrs by agar dilution method; settings: N492, 18 h; outline: as §1
Enterococcus hirae = test: Antibacterial activity against Enterococcus hirae CIP 5855 after 18 hrs by agar dilution method; settings: CIP 5855, 18 h; outline: as §1
MRC5 [34] = test: Cytotoxicity against human MRC5 cells assessed as growth inhibition at 10^-6 M after 72 hrs by MTS assay relative to control; settings: MRC5, 72 h, read-out: GI; outline: as §2
[35] = tested on: Staphylococcus saprophyticus; test: Antibacterial activity against Staphylococcus saprophyticus E260 after 18 hrs by agar dilution method; settings: E260, 18 h; outline: as §1
Enterococcus durans = test: Antibacterial activity against Enterococcus durans CIP 104999 after 18 hrs by agar dilution method; settings: CIP 104999, 18 h; outline: as §1
HCT-116 [36] = test: Cytotoxicity against human HCT116 cells assessed as growth inhibition at 10^-6 M after 72 hrs by MTS assay relative to control; settings: HCT-116, 72 h, read-out: GI; outline: as §2
Staphylococcus aureus [37] = test: Antibacterial activity against Staphylococcus aureus ATCC 25923 after 18 hrs by agar dilution method; settings: ATCC 25923, 18 h; outline: as §1
Enterococcus faecalis [38] = test: Antibacterial activity against Enterococcus faecalis CIP 104676 after 18 hrs by agar dilution method; settings: CIP 104676, 18 h; outline: as §1
Bacillus spizizenii = test: Antibacterial activity against Bacillus subtilis ATCC 6633 after 18 hrs by agar dilution method; settings: ATCC 6633, 18 h; outline: as §1
Streptococcus agalactiae = test: Antibacterial activity against Streptococcus agalactiae CIP 103227 after 18 hrs by agar dilution method; settings: ATCC 13813, 18 h; outline: as §1
Staphylococcus aureus [39] = test: Antibacterial activity against Staphylococcus aureus CIP 483 after 18 hrs by agar dilution method; settings: CIP 483, 18 h; outline: as §1
[40] = tested on: Enterococcus casseliflavus; test: Antibacterial activity against Enterococcus casseliflavus CIP 103018 after 18 hrs by agar dilution method; settings: CIP 103018, 18 h; outline: as §1
Enterococcus faecalis [41] = test: Antibacterial activity against Enterococcus faecalis N491 after 18 hrs by agar dilution method; settings: N491, 18 h; outline: as §1
Corynebacterium striatum = test: Antibacterial activity against Corynebacterium striatum N840 after 18 hrs by agar dilution method; settings: N840, 18 h; outline: as §1
Listeria innocua = test: Antibacterial activity against Listeria innocua E044 after 18 hrs by agar dilution method; settings: E044, 18 h; outline: as §1
Enterococcus faecium [42] = test: Antibacterial activity against Enterococcus faecium N490 after 18 hrs by agar dilution method; settings: N490, 18 h; outline: as §1

SMILES: C=C1CC[C@H]2C(C)(C)CCC[C@]2(C)[C@H]1C[C@H](O)C1=CCOC1=O
- MIC (Listeria monocytogenes [1]): 50 µM (≈ 15.9 µg/mL)
- MIC (Staphylococcus aureus [2]): 50 µM (≈ 15.9 µg/mL)
- MIC (Listeria monocytogenes [3]): 50 µM (≈ 15.9 µg/mL)
- inhibition of growth at 10 µM (HCT-116 [4]): 69%
- MIC (Staphylococcus aureus [5]): > 79 µM
- MIC [6]: 50 µM (≈ 15.9 µg/mL)
- MIC (Bacillus cereus [7]): 25 µM (≈ 7.96 µg/mL)
- MIC [8]: > 79 µM
- MIC (Enterococcus faecium [9]): > 79 µM
- MIC (Enterococcus faecium [10]): > 79 µM
- MIC (Enterococcus faecalis [11]): > 79 µM
- MIC (Listeria monocytogenes [12]): > 79 µM
- MIC (Staphylococcus aureus [13]): 50 µM (≈ 15.9 µg/mL)
- inhibition of growth at 10 µM (MRC5 [14]): 71%
- MIC (Bacillus cereus [15]): 50 µM (≈ 15.9 µg/mL)
- MIC (Bacillus cereus [16]): 25 µM (≈ 7.96 µg/mL)
- MIC (Enterococcus gallinarum [17]): 50 µM (≈ 15.9 µg/mL)
- MIC (Enterococcus faecalis [18]): > 79 µM
- MIC (Mammaliicoccus sciuri): > 79 µM
- MIC (Enterococcus avium): > 79 µM
- MIC [19]: 79 µM (≈ 25.2 µg/mL)
- MIC [20]: 50 µM (≈ 15.9 µg/mL)
- MIC (Listeria monocytogenes [21]): 50 µM (≈ 15.9 µg/mL)
- MIC (Bacillus cereus [22]): 25 µM (≈ 7.96 µg/mL)
- MIC [23]: > 79 µM
- MIC (Enterococcus faecium [24]): > 79 µM
- MIC (Enterococcus faecium [25]): > 79 µM
- MIC (Enterococcus faecalis [26]): > 79 µM
- MIC (Staphylococcus aureus [27]): 50 µM (≈ 15.9 µg/mL)
- MIC (Staphylococcus aureus [28]): 50 µM (≈ 15.9 µg/mL)
- MIC (Staphylococcus aureus [29]): > 79 µM
- MIC (Enterococcus faecium [30]): > 79 µM
- MIC (Enterococcus gallinarum [31]): > 79 µM
- MIC [32]: > 79 µM
- MIC (Enterococcus gallinarum [33]): > 79 µM
- MIC (Enterococcus hirae): > 79 µM
- inhibition of growth at 1 µM (MRC5 [34]): 0%
- MIC [35]: > 79 µM
- MIC (Enterococcus durans): 50 µM (≈ 15.9 µg/mL)
- inhibition of growth at 1 µM (HCT-116 [36]): 0%
- MIC (Staphylococcus aureus [37]): > 79 µM
- MIC (Enterococcus faecalis [38]): > 79 µM
- MIC (Bacillus spizizenii): 25 µM (≈ 7.96 µg/mL)
- MIC (Streptococcus agalactiae): 50 µM (≈ 15.9 µg/mL)
- MIC (Staphylococcus aureus [39]): > 79 µM
- MIC [40]: > 79 µM
- MIC (Enterococcus faecalis [41]): > 79 µM
- MIC (Corynebacterium striatum): 50 µM (≈ 15.9 µg/mL)
- MIC (Listeria innocua): 50 µM (≈ 15.9 µg/mL)
- MIC (Enterococcus faecium [42]): 50 µM (≈ 15.9 µg/mL)
